Measurements reported in ChEMBL document CHEMBL3596194, “Design, synthesis and biological evaluation of bivalent benzoxazolone and benzothiazolone ligands as potential anti-inflammatory/analgesic agents” (Bioorg Med Chem, 2015).
Active and inactive are the calls of the source. The calls are words filed in the database; no cut-off is given here.

Assays:
[1] = target: T1, Nitric oxide synthase, inducible (Mus musculus) (UniProt P29477); assay: Antiinflammatory activity in mouse RAW264.7 cells assessed as inhibition of LPS-induced iNOS activity up to 25 ug/ml incubated for 30 mins prior to LPS challenge measured after 24 hrs by Griess assay; assay type: cell-based
T1 sequence (whole entry): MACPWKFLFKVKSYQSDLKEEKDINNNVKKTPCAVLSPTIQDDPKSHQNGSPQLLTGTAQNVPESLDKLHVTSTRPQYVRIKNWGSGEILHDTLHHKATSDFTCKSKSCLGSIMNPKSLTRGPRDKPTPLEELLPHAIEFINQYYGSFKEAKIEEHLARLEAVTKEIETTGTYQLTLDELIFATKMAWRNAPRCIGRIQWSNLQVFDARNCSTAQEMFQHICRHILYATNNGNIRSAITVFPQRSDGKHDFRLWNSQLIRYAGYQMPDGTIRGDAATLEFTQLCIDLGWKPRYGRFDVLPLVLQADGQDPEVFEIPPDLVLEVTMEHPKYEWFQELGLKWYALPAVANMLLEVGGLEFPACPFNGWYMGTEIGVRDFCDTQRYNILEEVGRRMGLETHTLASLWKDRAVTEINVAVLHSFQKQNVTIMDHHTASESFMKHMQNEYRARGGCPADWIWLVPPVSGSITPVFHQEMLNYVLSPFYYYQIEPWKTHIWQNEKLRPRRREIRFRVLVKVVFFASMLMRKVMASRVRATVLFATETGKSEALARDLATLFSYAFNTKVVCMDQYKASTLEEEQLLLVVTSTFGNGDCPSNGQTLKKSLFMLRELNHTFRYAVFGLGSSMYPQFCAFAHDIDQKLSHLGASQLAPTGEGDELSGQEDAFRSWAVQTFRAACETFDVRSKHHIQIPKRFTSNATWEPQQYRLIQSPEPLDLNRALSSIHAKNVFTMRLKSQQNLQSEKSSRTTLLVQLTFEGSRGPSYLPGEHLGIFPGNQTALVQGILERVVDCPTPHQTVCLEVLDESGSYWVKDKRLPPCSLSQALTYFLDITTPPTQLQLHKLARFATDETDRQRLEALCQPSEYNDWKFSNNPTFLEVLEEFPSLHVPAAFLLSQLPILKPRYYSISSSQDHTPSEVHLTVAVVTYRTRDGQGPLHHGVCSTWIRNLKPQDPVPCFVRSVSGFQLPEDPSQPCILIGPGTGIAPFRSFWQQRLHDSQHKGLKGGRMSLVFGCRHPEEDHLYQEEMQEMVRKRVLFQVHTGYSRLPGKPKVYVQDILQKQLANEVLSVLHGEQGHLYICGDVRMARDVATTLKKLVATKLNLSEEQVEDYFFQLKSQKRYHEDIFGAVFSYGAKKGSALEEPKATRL
Summary of the method: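 RAW264.7 macrophages seeded at 50,000 cells/well and grown 24 h to ≥75% confluency. Compounds in serum-free medium added 30 min before LPS (5 μg/mL), then 24 h incubation. Nitrite in the supernatant measured with Griess reagent.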

SW1353 = assay: Antiinflammatory activity in human SW1353 cells assessed as inhibition of PMA-induced NF-kappaB activity up to 25 ug/ml incubated for 30 mins prior to PMA challenge measured after 8 hrs by luciferase reporter gene assay; assay type: cell-based
Summary of the method: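 SW1353 chondrosarcoma cells grown in DMEM/F12 with 10% FBS at 37 °C, 5% CO2. Cells electroporated with an NF-κB luciferase plasmid (50 μg/mL, 160 V, one 70-ms pulse) and plated at 1.25 × 10⁵ cells/well. After 24 h, compound was added 30 min before PMA (70 ng/mL), then 8 h incubation. Luciferase read-out as % inhibition vs vehicle; IC50 from dose curves. Sp-1 served as a counter-screen.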

[2] = Cytotoxicity against pig LLC-PK11 cells up to 25 ug/ml after 48 hrs by neutral red assay relative to control; assay type: cell-based, Sus scrofa; conditions: llc-pk11, 48 h
Summary of the method: (§1)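 Cells grown in RPMI-1640 with 10% bovine calf serum and amikacin at 37 °C, 5% CO2. Seeded at 25,000 cells/well and grown 24 h, then exposed 48 h to samples diluted in serum-free medium. Viability by Neutral Red; % decrease vs vehicle; IC50 from dose curves. Triplicate runs, mean reported; doxorubicin as positive control.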

Vero = assay: Cytotoxicity against African green monkey Vero cells up to 25 ug/ml after 48 hrs by neutral red assay relative to control; assay type: cell-based; conditions: chlorocebus sabaeus; summary of the method: as §1
SK-OV-3 = assay: Cytotoxicity against human SKOV3 cells up to 25 ug/ml after 48 hrs by neutral red assay relative to control; assay type: cell-based; conditions: sk-ov-3, 48 h; summary of the method: as §1
BT-549 [3] = assay: Cytotoxicity against human BT549 cells up to 25 ug/ml after 48 hrs by neutral red assay relative to control; assay type: cell-based; conditions: bt-549, 48 h; summary of the method: as §1
KB = assay: Cytotoxicity against human KB cells up to 25 ug/ml after 48 hrs by neutral red assay relative to control; assay type: cell-based; summary of the method: as §1
SK-MEL [4] = assay: Cytotoxicity against human SK-MEL cells up to 25 ug/ml after 48 hrs by neutral red assay relative to control; assay type: cell-based; summary of the method: as §1
[5] = Antiinflammatory activity in human SW1353 cells assessed as inhibition of PMA-induced NF-kappaB activity incubated for 30 mins prior to PMA challenge measured after 8 hrs by luciferase reporter gene assay; assay type: cell-based
Summary of the method: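 SW1353 cells in DMEM/F12 with 10% FBS, electroporated with NF-κB luciferase plasmid (160 V, one 70-ms pulse), plated at 1.25 × 10⁵ cells/well. After 24 h, graded compound concentrations added 30 min before PMA 70 ng/mL, then 8 h incubation. Luciferase read-out, % inhibition versus vehicle, IC50 from dose curves. Sp-1 reporter served as nonspecific control.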

BT-549 [6] = assay: Cytotoxicity against human BT549 cells after 48 hrs by neutral red assay relative to control; assay type: cell-based; conditions: BT-549, 48 h
Summary of the method: (§2)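 Cells grown in RPMI-1640 with 10% bovine calf serum and amikacin at 37°C, 5% CO₂. Seeded 25,000 cells/well, grown 24 h, then exposed to compounds diluted in serum-free medium for 48 h. Viability by Neutral Red uptake, % decrease versus vehicle control. IC50 from dose curves, triplicate means. Doxorubicin positive control.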

SK-MEL [7] = assay: Cytotoxicity against human SK-MEL cells after 48 hrs by neutral red assay relative to control; assay type: cell-based; summary of the method: as §2

Row | Compound | inhibition [1] | inhibition (SW1353) | Activity [2] | Activity (Vero) | Activity (SK-OV-3) | Activity (BT-549 [3]) | Activity (KB) | Activity (SK-MEL [4]) | IC50 [5] [µM] | IC50 (BT-549 [6]) [µM] | IC50 (SK-MEL [7]) [µM]
1 | O=c1oc2ccccc2n1CCCCN1CCN(CCCCn2c(=O)oc3ccccc32)CC1 | inactive | inactive | Non-toxic | Non-toxic | Non-toxic | Non-toxic | Non-toxic | Non-toxic |  |  | 
2 | O=c1sc2ccccc2n1CCCCCN1CCN(CCCCn2c(=O)sc3ccccc32)CC1 |  |  | Non-toxic | Non-toxic | Non-toxic |  | Non-toxic |  | 1.18 | 22.1 | 17.5
3 | O=c1oc2ccccc2n1CCCCCN1CCN(CCn2c(=O)oc3ccccc32)CC1 |  |  | Non-toxic | Non-toxic | Non-toxic | Non-toxic | Non-toxic | Non-toxic |  |  | 
4 | O=c1oc2ccccc2n1CCCN1CCN(CCn2c(=O)oc3ccccc32)CC1 | inactive | inactive | Non-toxic | Non-toxic | Non-toxic | Non-toxic | Non-toxic | Non-toxic |  |  | 
5 | O=c1oc2ccccc2n1CCN1CCN(CCn2c(=O)oc3ccccc32)CC1 | inactive | inactive | Non-toxic | Non-toxic | Non-toxic | Non-toxic | Non-toxic | Non-toxic |  |  | 
6 | O=c1oc2ccccc2n1CCCCCCN1CCN(CCCCCCn2c(=O)oc3ccccc32)CC1 |  | inactive | Non-toxic | Non-toxic | Non-toxic |  | Non-toxic |  |  | 18.5 | 21.3
7 | O=c1oc2ccccc2n1CCCCCN1CCN(CCCn2c(=O)oc3ccccc32)CC1 |  | inactive | Non-toxic | Non-toxic | Non-toxic | Non-toxic | Non-toxic | Non-toxic |  |  | 
8 | O=c1oc2ccccc2n1CCCCCCN1CCN(CCCn2c(=O)oc3ccccc32)CC1 |  | inactive | Non-toxic | Non-toxic | Non-toxic | Non-toxic | Non-toxic | Non-toxic |  |  | 
9 | O=c1sc2ccccc2n1CCCCCN1CCN(CCCn2c(=O)sc3ccccc32)CC1 |  |  | Non-toxic | Non-toxic | Non-toxic |  | Non-toxic |  | 1.46 | 14 | 16.8
10 | O=c1sc2ccccc2n1CCN1CCN(CCn2c(=O)sc3ccccc32)CC1 | inactive | inactive | Non-toxic | Non-toxic | Non-toxic | Non-toxic | Non-toxic | Non-toxic |  |  | 
11 | O=c1sc2ccccc2n1CCCCN1CCN(CCCCn2c(=O)sc3ccccc32)CC1 | inactive |  | Non-toxic | Non-toxic | Non-toxic | Non-toxic | Non-toxic | Non-toxic | 2.28 |  | 
12 | O=c1oc2ccccc2n1CCCCN1CCN(CCn2c(=O)oc3ccccc32)CC1 | inactive | inactive | Non-toxic | Non-toxic | Non-toxic | Non-toxic | Non-toxic | Non-toxic |  |  | 
13 | O=c1oc2ccccc2n1CCCCCCN1CCN(CCCCCn2c(=O)oc3ccccc32)CC1 |  |  | Non-toxic | Non-toxic | Non-toxic |  | Non-toxic |  | 1.4 | 22.5 | 23
14 | O=c1sc2ccccc2n1CCCCCCN1CCN(CCn2c(=O)sc3ccccc32)CC1 |  |  | Non-toxic | Non-toxic | Non-toxic |  | Non-toxic |  | 2.95 | 25 | 25
15 | O=c1oc2ccccc2n1CCCCCCN1CCN(CCCCn2c(=O)oc3ccccc32)CC1 |  |  | Non-toxic | Non-toxic | Non-toxic | Non-toxic | Non-toxic | Non-toxic | 1.24 |  | 
16 | O=c1oc2ccccc2n1CCCCN1CCN(CCCn2c(=O)oc3ccccc32)CC1 | inactive | inactive | Non-toxic | Non-toxic | Non-toxic | Non-toxic | Non-toxic | Non-toxic |  |  | 
17 | O=c1sc2ccccc2n1CCCCCCN1CCN(CCCn2c(=O)sc3ccccc32)CC1 |  |  | Non-toxic | Non-toxic | Non-toxic |  | Non-toxic |  | 2.4 | 25 | 12
18 | C=C1C(=O)O[C@@H]2[C@H]3O[C@]3(C)CC/C=C(\C)CC[C@@H]12 |  |  |  |  |  |  |  |  | 2.57 |  | 
19 | O=c1oc2ccccc2n1CCCCCCN1CCN(CCn2c(=O)oc3ccccc32)CC1 |  |  | Non-toxic | Non-toxic | Non-toxic | Non-toxic | Non-toxic | Non-toxic | 3.07 |  | 
20 | O=c1oc2ccccc2n1CCCN1CCN(CCCn2c(=O)oc3ccccc32)CC1 | inactive |  | Non-toxic | Non-toxic | Non-toxic | Non-toxic | Non-toxic | Non-toxic | 4.91 |  | 
